Compounds with a hit are over-represented: about 4.7% of the library has one in this group of screens.
Jurkat NFkB inh = inhibitors of the PMA/ionomycin-induced NF-kB reporter in Jurkat cells; inhibition, % at 4 µM; PMA/ionomycin-induced NF-kB luciferase reporter, luminescence; 330,000 tested, 0.53% active; AID 435003; in the data active means inhibition above about 50%
IMP-1 inh = blocks Pseudomonas aeruginosa IMP-1 metallo-beta-lactamase; purified IMP-1, nitrocefin hydrolysis, epi-absorbance fluorescence; inhibition, % at 5.6 µM; 290,000 tested, 0.45% active;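 active means inhibition above the mean plus 3 SD of all compounds in the same screening run, cut at about 4.5% in these data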
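Material – recombinant IMP-1 enzyme, purified · Amount – IMP-1 0.2 nM before substrate addition · Medium – HEPES buffer pH 7.1 with ZnSO4 and Brij 35 · Timing – 25 °C, 15 min preincubation, 25 min reaction · Measured by – plate fluorescence quenching by hydrolysis product, ex 480/em 530 nm · Read-out – percent enzyme inhibition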
aSyn UTR inh = MLPCN primary screen, SNCA 5' untranslated region; alpha-synuclein 5'UTR reporter, inhibitor activity; inhibition, % (tested at 7.5 µM); 300,000 tested, 0.82% active; AID 1813; in the data active means inhibition above about 60%; inconclusive means no clear call, values can overlap the other calls;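 further: H4 neuroglioblastoma cells stably carrying SNCA 5'UTR luciferase fusion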
VIM-2 inh = inhibitors of Pseudomonas aeruginosa VIM-2 metallo-beta-lactamase. purified VIM-2, nitrocefin hydrolysis, epi-absorbance fluorescence. inhibition, % at 5.6 µM. 290,000 tested, 0.89% active;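 active means inhibition above the mean of all tested compounds plus 3 SD, cutoff set per screening run, cut at about 7.5% in these data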;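 further: red hydrolysis product quenches plate fluorescence so inhibitors raise well fluorescence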
697 NFkB inh = lowers PMA/ionomycin-induced NF-kB signal in 697 B cells | 697 B-cell NF-kB luciferase reporter, 16 h | inhibition, % at 4 µM | 330,000 tested, 0.33% active; in the data active means inhibition above about 35%
Mdm2 MdmX PPI = inhibitors of human Mdm2/MdmX interaction. SaOS-2 split-luciferase Mdm2/MdmX complementation, luminescence. inhibition, % at 8 µM. AID 485346. 330,000 tested, 3% active. O15151+Q00987;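 active means inhibition of at least 50% at 8 µM in the primary screen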
Target sequence (O15151 whole entry, looked up): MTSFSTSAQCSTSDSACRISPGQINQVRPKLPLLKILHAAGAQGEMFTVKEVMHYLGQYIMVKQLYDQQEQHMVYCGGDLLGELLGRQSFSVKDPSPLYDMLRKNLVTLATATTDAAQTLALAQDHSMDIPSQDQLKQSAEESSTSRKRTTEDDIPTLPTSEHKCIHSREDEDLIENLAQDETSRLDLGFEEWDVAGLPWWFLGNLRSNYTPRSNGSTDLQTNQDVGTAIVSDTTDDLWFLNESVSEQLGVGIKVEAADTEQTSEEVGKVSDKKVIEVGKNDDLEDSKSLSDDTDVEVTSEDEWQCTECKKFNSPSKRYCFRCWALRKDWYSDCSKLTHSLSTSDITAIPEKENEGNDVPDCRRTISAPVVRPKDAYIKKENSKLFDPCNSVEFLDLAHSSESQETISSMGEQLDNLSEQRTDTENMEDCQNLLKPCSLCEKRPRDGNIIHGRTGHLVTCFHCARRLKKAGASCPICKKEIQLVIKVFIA
Target sequence (Q00987 whole entry, looked up): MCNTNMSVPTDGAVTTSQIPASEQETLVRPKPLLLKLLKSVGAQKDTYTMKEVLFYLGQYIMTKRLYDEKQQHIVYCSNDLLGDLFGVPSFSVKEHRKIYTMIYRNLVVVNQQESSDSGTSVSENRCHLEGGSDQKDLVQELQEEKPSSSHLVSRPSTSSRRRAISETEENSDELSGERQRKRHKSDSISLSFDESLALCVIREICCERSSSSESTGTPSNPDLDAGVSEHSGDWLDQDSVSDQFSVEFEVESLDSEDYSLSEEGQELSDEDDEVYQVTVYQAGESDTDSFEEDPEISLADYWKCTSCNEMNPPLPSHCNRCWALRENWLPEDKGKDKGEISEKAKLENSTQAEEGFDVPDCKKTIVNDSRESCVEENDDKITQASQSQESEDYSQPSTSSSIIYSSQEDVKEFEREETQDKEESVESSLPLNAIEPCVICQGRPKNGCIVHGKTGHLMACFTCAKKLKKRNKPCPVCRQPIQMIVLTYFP
Mdm2 MdmX conf = human Mdm2/MdmX binding inhibition, confirmed. AID 489028. luminescent assay. 10,000 tested, 55% active. inhibition, % at 8 µM. shares compounds with Mdm2 MdmX PPI; in the data active means inhibition above about 40%
FLuc counter = inhibits full-length luciferase, flagging false Mdm2/MdmX hits; shares compounds with Mdm2 MdmX PPI; AID 504607; 6,200 tested, 77% active; inhibition, % at 8 µM; SaOS-2 full-length luciferase counterscreen, luminescence;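 active means mean inhibition at 8 µM reaching about 37%, which flags the compound as non-specific, limit read from the data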;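 further: p53-null SaOS-2 cells with luciferase driven by a doxycycline-inducible promoter; compound on cells about two nights before reading with doxycycline added after day one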
Numbers stand for hits; i = inactive; ? = inconclusive; nt = no result shown.

SMILES | Jurkat NFkB inh | IMP-1 inh | aSyn UTR inh | VIM-2 inh | 697 NFkB inh | Mdm2 MdmX PPI | Mdm2 MdmX conf | FLuc counter
COc1ccc(-c2cc3c(=O)n(CC(=O)NCc4ccc(Cl)cc4)ncn3n2)cc1 | i | i | i | i | i | 63.7 | i | nt
COC(=O)N=Nc1c(O)n(Cc2ccccc2)c2ccccc12 | i | i | i | i | i | i | nt | nt
O=C(Nc1nc(-c2ccncc2)cs1)c1ccc(F)cc1 | i | i | i | i | i | 66 | i | nt
COc1ccc(/C=C2\SC(=S)N(CCCC(=O)Nc3cccc(C(=O)O)c3)C2=O)cc1OC | i | i | i | i | i | i | nt | nt
C=CCNc1nc(-c2ccccn2)nnc1-c1ccccc1 | i | i | i | i | i | 55.1 | 60.2 | 40.5
O=C(CCS(=O)(=O)c1ccc(Cl)cc1)Nc1nc(-c2cccnc2)cs1 | i | i | i | i | i | 70 | i | 72
CC(C)C[C@H](NC(=O)c1[nH]cnc1C(=O)Nc1ccc(CNC(=O)OC(C)(C)C)cc1)C(=O)OC(C)(C)C | i | nt | i | nt | i | 53 | i | nt
O=C(N/N=C/c1cccs1)c1cc(C2CC2)nc2ccccc12 | i | i | i | i | i | i | nt | nt
CC1CC(C)CN(C(=O)CCNC(=O)Cn2ccc3ccccc3c2=O)C1 (configuration not stated) | i | i | i | i | i | i | nt | nt
O=C(CCl)Nc1cn(-c2ccccc2)nc1-c1ccccc1 | i | i | i | i | i | 75 | i | i
O=[N+]([O-])c1cc(C(F)(F)F)ccc1-n1nnc2ccccc21 | i | i | i | i | i | 64 | i | nt
O=C(Nc1cccc(NC(=O)c2cc([N+](=O)[O-])ccc2Cl)n1)c1cc([N+](=O)[O-])ccc1Cl | i | nt | ? | nt | i | 96 | 96 | 50
CC(C)(C)[C@]1(O)CCN2C[C@H]3c4ccccc4CCc4cccc(c43)[C@@H]2C1 | i | i | i | i | i | 66 | i | 84
CCOC(=O)c1c(NC(=O)CSc2ncn[nH]2)sc(C)c1C | i | i | i | i | i | i | nt | nt
C=CC(=O)Nc1ccc(CN2C(=O)N(c3c(Cl)c(OC)cc(OC)c3Cl)Cc3cnc(NCCCCN(CC)CC)nc32)cc1 | i | nt | nt | nt | i | 71 | 45 | 55
C[C@H](NC(=O)c1[nH]cnc1C(=O)Nc1ccc(CNC(=O)OC(C)(C)C)cc1)C(=O)OCc1ccccc1 | i | nt | i | nt | i | 80 | i | nt
O=C(CCCN1C(=O)/C(=C/c2cccc(Br)c2)SC1=S)N1CCOCC1 | i | i | i | i | i | 60.6 | i | nt
O=[N+]([O-])c1ccc(NC(=S)N2CCc3ccccc3C2)cc1 | i | i | i | i | i | i | nt | nt
O=C1c2ccccc2C(=O)c2[nH]c(=O)[nH]c21 | i | i | 93.0 | i | i | 69.0 | 43.9 | 47.6
COc1ccccc1/C=C/C(=O)c1ccccc1 | nt | i | i | i | nt | nt | nt | nt
O=C(CCN1C(=O)c2ccccc2S1(=O)=O)Nc1ccc(C(=O)O)cc1 | i | i | i | i | i | i | nt | nt
COC(=O)c1c(-c2ccc(OC)cc2)sc2cc3c(cc12)OCO3 | i | nt | nt | nt | i | i | nt | nt
Cc1noc(C)c1C(=O)Nc1cccc2ncccc12 | i | i | i | i | i | i | nt | nt
COc1ccc(Cc2nnc(NC(=O)c3ccc(OC(C)=O)cc3)s2)cc1OC | i | i | i | i | i | i | nt | nt
CCOc1ccc(OCCC(=O)Nc2cccc(S(=O)(=O)N3CCCC3)c2)cc1 | i | nt | nt | nt | i | i | nt | nt
Cc1ccc(NC(=O)COc2nsnc2N2CCOCC2)cc1Cl | i | i | i | i | i | i | nt | nt

Bioassay records (PubChem)
